PDI inh: inhibitors of human PDI, primary screen, biochemical, turbidity, single point, plate reader | Protein disulfide-isomerase (Homo sapiens), P07237 | PDI insulin aggregation turbidity, A650, 90 min | inhibition, % at 10 µM | 0.052% of 350,000 active;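 active = mean inhibition across replicates of 30% or more, whatever share of single replicates reach that level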
Target sequence (P07237 whole entry, looked up): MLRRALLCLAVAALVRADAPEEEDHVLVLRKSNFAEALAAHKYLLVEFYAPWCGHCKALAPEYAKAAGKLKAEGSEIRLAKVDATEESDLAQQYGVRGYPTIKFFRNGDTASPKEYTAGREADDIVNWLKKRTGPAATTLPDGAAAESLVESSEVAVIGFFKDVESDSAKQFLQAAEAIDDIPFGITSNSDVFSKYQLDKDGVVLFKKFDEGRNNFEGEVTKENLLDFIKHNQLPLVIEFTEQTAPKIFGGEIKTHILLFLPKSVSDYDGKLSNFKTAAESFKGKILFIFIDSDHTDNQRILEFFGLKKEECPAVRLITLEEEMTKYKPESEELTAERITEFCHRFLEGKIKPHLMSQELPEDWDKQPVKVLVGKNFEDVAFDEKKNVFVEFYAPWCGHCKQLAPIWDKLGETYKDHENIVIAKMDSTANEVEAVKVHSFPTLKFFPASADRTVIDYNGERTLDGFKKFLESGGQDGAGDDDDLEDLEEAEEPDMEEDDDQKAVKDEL
CAL PDZ FP-1: untagged CAL PDZ binding inhibitors, primary screen, biochemical, fluorescence polarization, HTS. AID 602252, 2012. inhibition, % at 24.9 µM. purified CAL PDZ, TMR-peptide fluorescence polarization, 1 h. 0.92% of 300,000 active. Golgi-associated PDZ and coiled-coil motif-containing protein (Homo sapiens), Q9HD26;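 active = mean inhibition of at least 30% with at least half of replicates also reaching 30%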;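 also: 0% = DMSO neutral control and 100% = excess unlabeled competitor peptide PRC23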
ERp5 inh: inhibitors of ERp5-driven insulin aggregation, primary screen, biochemical, turbidity, absorbance 650 nm, single point; Protein disulfide-isomerase A6 (Homo sapiens), Q15084; inhibition, % at 9.99 µM; 90 min; 0.05% of 350,000 active;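 active = mean replicate inhibition above about 25%, with every replicate also reaching it, limit read from the data, passing the limit was not always enough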
Rin1-Abl PPI inh: inhibitors of Rin1-Abl protein binding, primary screen, biochemical, TR-FRET; Tyrosine-protein kinase ABL1 (Homo sapiens) + Ras and Rab interactor 1 (Homo sapiens), …; inhibition, % at 7.35 µM; 0.4% of 360,000 active; AID 588664, 2011; in the data active = inhibition above about 5%, passing the limit was not always enough
CAL PDZ FP-2: CAL PDZ peptide-binding inhibitors, primary screen, biochemical, fluorescence polarization, Cer-tagged CAL PDZ, HTS. 0.02% of 330,000 active. purified CAL PDZ, TMR-peptide fluorescence polarization, 1 h. Golgi-associated PDZ and coiled-coil motif-containing protein (Homo sapiens), Q9HD26. inhibition, % at 20 µM. AID 504414, 2011;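 active = highest replicate inhibition of at least 40%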;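 also: plate controls were DMSO neutral control wells for no effect and unlabeled competitor peptide control wells for full effect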
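Test system: purified CerCALP PDZ construct; Compound dosing: one concentration, 20 µM compound; Also added: TMR-labelled reporter peptide T*-PRC34 bound in PDZ groove; Read-out: inhibition from polarization loss; Controls: unlabelled peptide and DMSO controls; Signal: FP readout, S and P plane fluorescence; Incubation: 1 h at RT.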
ERAP1 HTS inh: human ERAP1 aminopeptidase inhibitors, primary screen, biochemical, single point, plate reader; inhibition, % at 10.7 µM; Endoplasmic reticulum aminopeptidase 1 (Homo sapiens), Q9NZ08; 0.15% of 340,000 active; AID 652197, 2013; recombinant ERAP1, Leu-AMC fluorescence, 60 min;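 active = mean replicate inhibition of at least 30%, or all replicates individually reaching that 30% level; inactive = mean below 30% and not every replicate reaching it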;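 also: 0% = neutral control wells and 100% = L-leucinethiol positive control wells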
* = called active by the depositor; . = no result shown; ! = a repeat was not active. In the library only some 1.1% were active in any assay of this set; here they are far more common.

SMILES	PDI inh	CAL PDZ FP-1	ERp5 inh	Rin1-Abl PPI inh	CAL PDZ FP-2	ERAP1 HTS inh
C[C@H]1CN([C@@H](C)CO)C(=O)c2cc(NC(=O)Nc3ccc(C(F)(F)F)cc3)ccc2O[C@H]1CN(C)Cc1ccc(Cl)c(Cl)c1	.	.	9	.	.	-1
CCc1nnc(NC(=O)CSc2nc(-c3ccc(OC)cc3)ns2)s1	8	51*	.	3	0	.
CCN1[C@@H]2c3ccc(-c4cccc(C(=O)N(C)C)c4)c(=O)n3C[C@@H]2[C@@H](CO)[C@@H]1C(=O)OC	.	.	.	.	.	5
Cc1ccccc1S(=O)(=O)N1CC(=O)N2[C@@H](CO)[C@@H](c3ccc(C#CCN(C)C)cc3)[C@@H]2C1	.	.	-9	.	.	-4
C[C@]12c3[nH]c4cc(-c5ccco5)ccc4c3CCN1C(=O)[C@@H](CC(=O)NCCC1=CCCCC1)C[C@@H]2C(=O)N1CCCCC1	4	48*	-1	-3	0	.
O=C(COC(=O)COc1ccc(Cl)cc1Cl)NC1CC1	1	-8	1	2	-1	-2
COc1ccc(/C=N/NC(=O)c2cnccn2)c(OC)c1OC	0	-4	.	-1	-1	1
C[C@H](CO)N1C[C@H](C)[C@H](CN(C)C(=O)c2ccncc2)Oc2cc(-c3cccc(C#N)c3)ccc2S1(=O)=O	.	.	3	.	.	0
O=S(=O)(c1ccccc1)N1CCN(CCc2ccccc2)CC1	-8	69*	5	1	-5	0
Cc1cc(C(=O)N2CCCC(N3CCN(c4ccccc4C)CC3)C2)n(C)n1 (centres undefined)	-5	31*	-4	-3	0	1
C[C@H](CO)N1C[C@H](C)[C@@H](CN(C)C(=O)Nc2ccccc2)Oc2ccc(NC(=O)c3ccncc3)cc2C1=O	0	-4	0	-1	0	65*!
CN(C)C(=O)C[C@H]1C[C@H]2c3cc(NS(C)(=O)=O)ccc3O[C@H]2[C@@H](CO)O1	.	.	33*	.	.	1
CC=Cc1ccc2n(c1=O)C[C@H]1[C@H](CO)[C@@H](C(=O)Nc3ccccc3)N(CC)[C@@H]21 (mixture of isomers)	.	.	-3	.	.	-4
O=C(C[C@@H]1C[C@H]2c3cc(NC(=O)NC4CCCCC4)ccc3O[C@H]2[C@H](CO)O1)NCC(F)(F)F	.	.	-4	.	.	-2
CCCC(=O)N1CC2(C1)CN(C(=O)C1CCCCC1)[C@H](CO)c1[nH]c3cc(OC)ccc3c12	.	.	36*	.	.	1
O=C(NNC(=O)c1n[nH]c(=O)c2ccccc12)c1ccc(Br)cc1	-6	109*	3	-1	-1	-1
COc1ccc(C2c3ccc(O)cc3Oc3ncn(CCCO)c(=N)c32)cc1 (centres undefined)	44*	-2	-4	0	-3	0
COc1ccc(-c2nn(C)c3sc(C(=O)NCc4ccco4)cc23)cc1OC	5	-1	.	0	-1	.
C[C@@H]1CN([C@@H](C)CO)S(=O)(=O)c2ccc(-c3cncnc3)cc2O[C@@H]1CN(C)C(=O)CC1CC1	.	.	-1	.	.	-1
COCC#Cc1ccc2c(c1)O[C@H](CN(C)C(=O)C1CCC1)[C@@H](C)CN([C@@H](C)CO)S2(=O)=O	.	.	2	.	.	1
COc1ccc(CNC(=O)COC(=O)CCOc2ccc(C)cc2)cc1	5	1	-11	-3	-3	-4
COc1ccccc1S(=O)(=O)N[C@H]1C=C[C@H](CC(=O)N2CCCCC2)O[C@H]1CO	.	.	-1	.	.	3
C=CC[C@@]1(C(=O)NCCCOC)N=C(c2ccc(OCCCO)cc2)O[C@@H]1c1ccccc1	.	.	-3	.	.	1
c1ccc(-c2cnc(CSc3nnc4ccccn34)o2)cc1	2	57*	.	0	0	.
C/C=C/c1ccc2c(c1)O[C@H](CN(C)C(=O)c1ccccc1)[C@H](C)CN([C@@H](C)CO)S2(=O)=O	.	.	14	.	.	1
SMILES	PDI inh	CAL PDZ FP-1	ERp5 inh	Rin1-Abl PPI inh	CAL PDZ FP-2	ERAP1 HTS inh
CC1Cc2ccccc2N1C(=O)COc1ccc2c(c1)OCO2 (centres undefined)	5	-2	-1	0	-2	31*
C=CCOC(=O)[C@H]1[C@@H]2C(=O)O[C@@H](c3ccccc3)[C@@H](c3ccccc3)N2[C@@H](c2ccc(OCCOC(=O)[C@@H]3C[C@@H]4C(=O)N[C@@H](Cc5ccccc5)C(=O)N4[C@@H]3c3ccc(O)cc3)cc2)[C@]12C(=O)Nc1ccc(I)cc12	.	.	0	.	.	3
O=S(=O)(O)c1cc(Cl)cc(N=Nc2ccc(O)cc2O)c1O	3	0	-5	12	1	12
O=C(O)c1cn[nH]c1-c1cccc([N+](=O)[O-])c1	4	61*	-1	-2	-5	2
CC(=O)Nc1ccc(SCC(=O)c2cc(C)n(-c3ccccc3)c2C)cc1	3	3	.	2	0	.
O=C(O)CSCC(=O)N(Cc1ccccc1)c1nc(-c2ccccc2)c(-c2ccccc2)s1	9	44*	1	1	-1	2
CCOc1ccc2nc3cc(N=Nc4ccc(N)nc4N)ccc3c(N)c2c1	10	10	.	-2	56*	.
Cc1cc([N+](=O)[O-])nn1CC(=O)N/N=C/c1ccccc1F	-10	44*	-7	2	-1	1
Cn1c(CN2CCCCC2)nc2cc(NC(=O)c3ccccc3Cl)ccc21	-6	.	0	1	0	2
CCCNC(=O)N1C[C@H](O)COC[C@@H]2O[C@@H](CC(=O)N3CCC(Cc4ccccc4)CC3)CC[C@H]21	.	.	0	.	.	1
Cc1ccc(S(=O)(=O)N(C)C[C@H]2OCCCC[C@H](C)Oc3ccc(NS(=O)(=O)c4ccccc4)cc3C(=O)N([C@@H](C)CO)C[C@H]2C)cc1	.	.	1	.	.	5
C[C@@H]1CCCCO[C@H](CN(C)S(=O)(=O)c2cccs2)[C@H](C)CN([C@H](C)CO)C(=O)c2cc(NC(=O)C3CCCCC3)ccc2O1	.	.	-7	.	.	1
O=C(COC(=O)Cc1c(F)cccc1Cl)NNC(=O)c1ccccc1	-10	1	1	1	0	-1
CC1CN(S(=O)(=O)c2ccc(CN3C(=O)c4cccnc4C3=O)s2)c2ccccc2O1 (centres undefined)	-8	52*	6	2	0	-3
O=C(Nc1ccccc1Oc1ccsc1C(=O)O)c1ccccc1	4	39*	3	0	-3	-4
N#C/C(=C(/O)c1ccc2c(c1)OCO2)c1nc2cc(C(F)(F)F)ccc2s1	0	43*	-9	0	-1	1
CCS(=O)(=O)Nc1ccc2c(c1)C(=O)N(C)[C@H]1CC[C@H](CC(=O)N3CCCCC3)O[C@H]1CO2	.	.	-4	.	.	2
COc1ccc(Nc2nnc(C)c3ccccc23)cc1C(N)=O	13	-2	.	-1	-2	.
COc1ccc(CN2C[C@@H](CO)O[C@@H](n3cnc4c(NC5CC5)ncnc43)C2)cc1	-4	.	7	6	.	-6
O=C(Nc1ccn(C2CC(OC(=O)c3ccccc3)C(CO)O2)c(=O)n1)c1ccccc1 (centres undefined)	-12	0	.	9.1*	.	.
O=C(COC(=O)CCSc1ccccc1)Nc1cc(F)ccc1F	-7	46*	4	0	0	2

Screening data: PubChem BioAssay, several laboratories
